Results published in ChEMBL document CHEMBL2029249, “N-Methyl-3-(tetrahydro-2H-pyran-4-yl)-2,3,4,9-tetrahydro-1H-carbazole-6-carboxamides as a novel class of cannabinoid receptors agonists with low CNS penetration” (Bioorg Med Chem Lett, 2012).
In brackets after ≈: the same amount, converted by molar mass.

Assays:
Cannabinoid receptor 1 [1] = target: T1, Cannabinoid receptor 1 (Homo sapiens, UniProt P21554); assay: Agonist activity at human CB1 receptor expressed in HEK293 cells assessed as [35S]GTPgamma binding relative to WIN55212-2; format: functional, cell-based
T1 sequence (P21554 whole entry): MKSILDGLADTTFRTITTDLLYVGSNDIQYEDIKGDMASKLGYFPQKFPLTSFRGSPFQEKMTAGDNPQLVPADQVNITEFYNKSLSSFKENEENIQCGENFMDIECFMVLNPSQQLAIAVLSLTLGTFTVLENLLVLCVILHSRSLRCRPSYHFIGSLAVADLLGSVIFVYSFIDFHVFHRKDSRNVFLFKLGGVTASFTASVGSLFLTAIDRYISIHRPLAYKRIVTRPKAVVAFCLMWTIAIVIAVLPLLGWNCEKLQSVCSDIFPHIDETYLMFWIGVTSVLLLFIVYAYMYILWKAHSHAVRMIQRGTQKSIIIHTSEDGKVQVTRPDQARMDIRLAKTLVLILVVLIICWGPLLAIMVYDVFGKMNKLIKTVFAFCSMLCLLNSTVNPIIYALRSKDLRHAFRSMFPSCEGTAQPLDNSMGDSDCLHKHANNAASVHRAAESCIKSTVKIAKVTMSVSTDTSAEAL
Outline: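 GTPγ35S binding on membranes from HEK293 EBNA cells stably transfected with cloned human CB1; Emax relative to WIN55,212-2 as reference agonist; means of at least three measurements.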

[2] = Intrinsic clearance in human liver microsomes at 1 uM in presence of NADPH; format: ADME, Microsome; details: read-out: CLH
Cannabinoid receptor 1 [3] = target: T1, Cannabinoid receptor 1; assay: Agonist activity at human CB1 receptor expressed in HEK293 cells assessed as [35S]GTPgamma binding; format: functional, cell-based
[4] = Thermodynamic solubility of the compound at pH 7.4; details: buffer
[5] = Ratio of drug level in brain to plasma in rat by microdialysis assay
Cannabinoid receptor 2 = Cannabinoid receptor 2 (Homo sapiens, UniProt P34972); assay: Binding affinity to human CB2 receptor
Chain of Cannabinoid receptor 2 (P34972 whole entry): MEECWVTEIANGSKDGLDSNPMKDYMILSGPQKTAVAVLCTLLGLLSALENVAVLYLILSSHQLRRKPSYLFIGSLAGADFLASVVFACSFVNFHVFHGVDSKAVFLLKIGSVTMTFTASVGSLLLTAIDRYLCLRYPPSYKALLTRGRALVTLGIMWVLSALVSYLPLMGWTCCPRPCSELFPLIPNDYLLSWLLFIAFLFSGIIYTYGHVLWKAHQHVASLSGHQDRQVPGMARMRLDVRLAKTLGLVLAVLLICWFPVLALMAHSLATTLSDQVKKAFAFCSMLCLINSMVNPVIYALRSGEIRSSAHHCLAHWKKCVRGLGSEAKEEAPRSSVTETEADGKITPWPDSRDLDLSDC

Cannabinoid receptor 1 [6] = target: T1, Cannabinoid receptor 1; assay: Displacement of [3H]CP55940 from human CB1 receptor expressed in HEK293 cells; format: cell-based
[7] = target: Voltage-gated inwardly rectifying potassium channel KCNH2 (Homo sapiens, UniProt Q12809)
Chain of Voltage-gated inwardly rectifying potassium channel KCNH2 (Q12809 whole entry): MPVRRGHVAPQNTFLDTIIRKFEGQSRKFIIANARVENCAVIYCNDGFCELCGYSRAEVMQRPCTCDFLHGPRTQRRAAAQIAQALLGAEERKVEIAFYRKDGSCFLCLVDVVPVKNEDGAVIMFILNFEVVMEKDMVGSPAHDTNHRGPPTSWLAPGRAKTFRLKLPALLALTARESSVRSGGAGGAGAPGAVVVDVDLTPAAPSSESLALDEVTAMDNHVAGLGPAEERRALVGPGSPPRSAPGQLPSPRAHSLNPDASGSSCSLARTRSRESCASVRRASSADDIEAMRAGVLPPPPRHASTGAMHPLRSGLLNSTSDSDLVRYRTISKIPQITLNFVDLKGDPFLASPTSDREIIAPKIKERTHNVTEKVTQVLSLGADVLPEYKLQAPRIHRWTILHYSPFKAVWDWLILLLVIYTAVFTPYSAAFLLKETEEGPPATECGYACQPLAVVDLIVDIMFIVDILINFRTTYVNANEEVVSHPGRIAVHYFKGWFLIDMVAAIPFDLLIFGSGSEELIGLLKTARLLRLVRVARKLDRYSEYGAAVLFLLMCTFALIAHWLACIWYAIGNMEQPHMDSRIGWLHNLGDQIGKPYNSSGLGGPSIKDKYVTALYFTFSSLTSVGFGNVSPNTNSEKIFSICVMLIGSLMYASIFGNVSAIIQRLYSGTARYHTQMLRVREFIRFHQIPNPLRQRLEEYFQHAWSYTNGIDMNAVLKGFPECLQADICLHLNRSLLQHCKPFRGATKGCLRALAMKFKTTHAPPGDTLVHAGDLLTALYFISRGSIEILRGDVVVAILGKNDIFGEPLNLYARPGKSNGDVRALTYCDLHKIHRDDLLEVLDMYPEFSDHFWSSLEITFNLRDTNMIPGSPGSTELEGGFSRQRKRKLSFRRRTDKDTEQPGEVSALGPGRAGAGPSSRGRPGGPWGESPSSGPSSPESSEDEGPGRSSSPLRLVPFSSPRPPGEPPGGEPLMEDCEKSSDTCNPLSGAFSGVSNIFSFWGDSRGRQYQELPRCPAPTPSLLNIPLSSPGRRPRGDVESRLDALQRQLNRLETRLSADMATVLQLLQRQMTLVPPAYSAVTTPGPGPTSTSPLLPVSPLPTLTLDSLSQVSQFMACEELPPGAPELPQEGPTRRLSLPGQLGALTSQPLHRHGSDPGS

[8] = Apparent permeability from apical to basal side of human Caco2 cells at 10 uM; details: Caco-2

## CCN(CC(=O)NCCF)C(=O)c1ccc2c(c1)c1c(n2C)CC[C@@H](C2CCOCC2)C1
Cannabinoid receptor 1 [1]
  Emax: 107%
[2]
  microsomal CLint at 1 µM: 33 µL/min/mg
Cannabinoid receptor 1 [3]
  EC50: 9.8 nM
[4]
  solubility thermodynamic: 71 µM (≈ 31.5 µg/mL)
[5]
  Kp: 0.068

## CN(CC(=O)NC1CC1)C(=O)c1ccc2c(c1)c1c(n2C)CC[C@H](C2CCOCC2)C1
Cannabinoid receptor 2
  Ki: 49.1 nM
Cannabinoid receptor 1 [1]
  Emax: 111%
[2]
  microsomal CLint at 1 µM: 38 µL/min/mg
Cannabinoid receptor 1 [3]
  EC50: 446 nM
[4]
  solubility thermodynamic: 63 µM (≈ 26.7 µg/mL)
Cannabinoid receptor 1 [6]
  Ki: 177 nM

## CONC(=O)CCCN(C)C(=O)c1ccc2c(c1)c1c(n2C)CC[C@@H](C2CCOCC2)C1
Cannabinoid receptor 1 [1]
  Emax: 104%
[7]
  IC50: > 33 µM
[2]
  microsomal CLint at 1 µM: 36 µL/min/mg
[4]
  solubility thermodynamic: 1330 µM (≈ 587 µg/mL)

## CN(CC(=O)NC1CC1)C(=O)c1ccc2c(c1)c1c(n2C)CC[C@@H](C2CCOCC2)C1
Cannabinoid receptor 2
  Ki: 21.5 nM
Cannabinoid receptor 1 [1]
  Emax: 116%
[8]
  Papp A→B at 10 µM: 27 ×10⁻⁶ cm/s
[2]
  microsomal CLint at 1 µM: 30 µL/min/mg
Cannabinoid receptor 1 [3]
  EC50: 39.9 nM
[4]
  solubility thermodynamic: 86 µM (≈ 36.4 µg/mL)
Cannabinoid receptor 1 [6]
  Ki: 24.5 nM
[5]
  Kp: 0.024

## CN(C(=O)c1ccc2c(c1)c1c(n2C)CC[C@@H](C2CCOCC2)C1)[C@H](CO)CCC(=O)NCCF
Cannabinoid receptor 1 [1]
  Emax: 118%
[8]
  Papp A→B at 10 µM: 0.11 ×10⁻⁶ cm/s
[7]
  IC50: > 33 µM
[2]
  microsomal CLint at 1 µM: 27 µL/min/mg
[4]
  solubility thermodynamic: 1310 µM (≈ 639 µg/mL)
[5]
  Kp: 0.025

## CNC(=O)CCCN(C)C(=O)c1ccc2c(c1)c1c(n2C)CCC(C2CCOCC2)C1 (racemic)
Cannabinoid receptor 1 [1]
  Emax: 121%
[2]
  microsomal CLint at 1 µM: 27 µL/min/mg
[4]
  solubility thermodynamic: 1550 µM (≈ 660 µg/mL)

## CCN(CCCC(=O)NCCO)C(=O)c1ccc2c(c1)c1c(n2C)CC[C@@H](C2CCOCC2)C1
Cannabinoid receptor 1 [1]
  Emax: 113%
[7]
  IC50: > 33 µM
[2]
  microsomal CLint at 1 µM: 38 µL/min/mg
[4]
  solubility thermodynamic: 760 µM (≈ 357 µg/mL)
[5]
  Kp: < 0.02

## CN(CCCC(=O)NCCO)C(=O)c1ccc2c(c1)c1c(n2C)CC[C@@H](C2CCOCC2)C1
Cannabinoid receptor 1 [1]
  Emax: 120%
[2]
  microsomal CLint at 1 µM: 17 µL/min/mg
[4]
  solubility thermodynamic: 2490 µM (≈ 1130 µg/mL)

## Cn1c2c(c3cc(C(=O)NCCCC(=O)NC4CC4)ccc31)CC(C1CCOCC1)CC2 (stereo not given)
[7]
  IC50: > 31 µM
[2]
  microsomal CLint at 1 µM: 47 µL/min/mg
[4]
  solubility thermodynamic: 1 µM (≈ 0.438 µg/mL)

## CN(CCCC(=O)NCC#N)C(=O)c1ccc2c(c1)c1c(n2C)CC[C@@H](C2CCOCC2)C1
Cannabinoid receptor 1 [1]
  Emax: 110%
[2]
  microsomal CLint at 1 µM: 42 µL/min/mg
[4]
  solubility thermodynamic: 300 µM (≈ 135 µg/mL)

## CN(CCCC(=O)NC1COC1)C(=O)c1ccc2c(c1)c1c(n2C)CC[C@@H](C2CCOCC2)C1
Cannabinoid receptor 1 [1]
  Emax: 116%
[2]
  microsomal CLint at 1 µM: 29 µL/min/mg
Cannabinoid receptor 1 [3]
  EC50: 43.7 nM
[4]
  solubility thermodynamic: 1670 µM (≈ 781 µg/mL)
[5]
  Kp: 0.019

## CN(CCC(=O)NC1CC1)C(=O)c1ccc2c(c1)c1c(n2C)CCC(C2CCOCC2)C1 (stereo not given)
[4]
  solubility thermodynamic: 523 µM (≈ 229 µg/mL)

## CNC(=O)CCCN(C)C(=O)c1ccc2c(c1)c1c(n2C)CC[C@H](C2CCOCC2)C1
[2]
  microsomal CLint at 1 µM: 31 µL/min/mg
[4]
  solubility thermodynamic: 1070 µM (≈ 455 µg/mL)
Cannabinoid receptor 1 [6]
  Ki: 576 nM
